Rows were chosen to be rich in hits. Some 1.6% of all compounds tested hit in one or more screens of this group.
UCH37 inh: blocks the human deubiquitinase UCH37. inhibition, % (concentration not given with the values). Q9Y5K5. AID 588478. purified proteasome/UCH37, Ub-AMC cleavage fluorescence. actives 0.33% (n = 330,000);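 active means mean inhibition over replicate wells above about 20%, limit read from the data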;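 further: 0% = compound-free wells with enzyme and 100% = wells lacking proteasome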
Target sequence (Q9Y5K5 whole entry, looked up): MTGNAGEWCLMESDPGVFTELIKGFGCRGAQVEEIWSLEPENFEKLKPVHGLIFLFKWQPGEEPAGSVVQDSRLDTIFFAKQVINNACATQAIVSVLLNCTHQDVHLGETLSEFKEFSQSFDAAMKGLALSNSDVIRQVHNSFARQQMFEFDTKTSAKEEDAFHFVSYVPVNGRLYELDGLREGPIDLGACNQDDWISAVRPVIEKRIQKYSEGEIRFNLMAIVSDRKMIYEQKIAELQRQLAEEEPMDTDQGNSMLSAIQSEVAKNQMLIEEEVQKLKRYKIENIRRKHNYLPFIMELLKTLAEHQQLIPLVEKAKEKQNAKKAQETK
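assay system = human UCH37 enzyme supplied as purified proteasome complex | amount = proteasome at 0.15 nM in the dispensed enzyme solution | schedule = 30 min compound-proteasome preincubation then 25 min substrate reaction, room temperature | measured by = fluorescence, ex 355 nm, em 460 nm | benchmarks = no-proteasome wells (full inhibition) and compound-free wells (no inhibition)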
TDP2 absorb: blocks human TDP2 phosphodiesterase activity | AID 720702 | recombinant TDP2, T5PNP hydrolysis, p-nitrophenol absorbance 415 nm | O95551 | actives 0.34% (n = 370,000) | inhibition, % at 12.8 µM;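 active means inhibition above the mean of all tested compounds plus 3 SD, set per campaign, cut at about 25% in these data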;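 further: 0% = DMSO with enzyme and 100% = buffer with substrate but no TDP2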
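Incubation: 2 h at 37 °C; Test system: recombinant human TDP2; Quantity: enzyme 120 nM; Read-out basis: percent inhibition; Medium: 50 mM Tris-HCl pH 7.5 with Mg2+, KCl, DTT, BSA; Repeats: single replicate; Compound: 12.8 µM single point, 1% DMSO; Signal: epi absorbance; Reagent: 5 mM T5PNP chromogenic substrate; Benchmarks: no-enzyme high, DMSO-plus-enzyme low.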
GSTO1 counter: counter-screen for RBBP9 inhibitors: inhibitors of human GSTO1; P78417; recombinant GSTO1, activity-based probe fluorescence polarization; inhibition, % at 5.96 µM; actives 1.1% (n = 300,000); AID 1974;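 active means inhibition above the campaign mean inhibition plus 3 SD, cut at about 35% in these data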;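 further: 0% = GSTO1-1 with DMSO and 100% = wells lacking GSTO1-1 enzyme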
Target sequence (P78417 whole entry, looked up): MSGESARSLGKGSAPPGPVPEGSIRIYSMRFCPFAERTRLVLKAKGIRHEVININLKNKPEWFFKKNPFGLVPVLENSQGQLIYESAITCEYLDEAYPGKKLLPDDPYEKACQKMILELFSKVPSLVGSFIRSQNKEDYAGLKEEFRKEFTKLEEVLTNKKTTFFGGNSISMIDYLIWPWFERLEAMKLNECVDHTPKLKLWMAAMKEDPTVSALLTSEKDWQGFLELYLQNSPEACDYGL
HKDC1 inh: blocks human hexokinase HKDC1 activity | inhibition, % at 20 µM | recombinant HKDC1, G6PDH/diaphorase resazurin coupled fluorescence | actives 0.16% (n = 340,000) | Q2TB90;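 active means inhibition above about 35% when tested at 20 µM, limit read from the data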;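 further: plate controls were DMSO wells with enzyme for no effect and DMSO wells lacking enzyme for full effect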
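test system = in-house recombinant HK5 (HKDC1) enzyme | amount = HKDC1 at 5 µg/mL | control set = DMSO-enzyme wells negative, buffer-substituted wells positive | compound = one dose of 20 µM, 1% DMSO | schedule = reaction time 90 min, room temperature, protected from light | technique = resorufin fluorescence at 613 nm | reagent = glucose with 1 mM ATP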
PAD4 FP inh: blocks human protein arginine deiminase 4. actives 0.41% (n = 330,000). inhibition, % at 6.36 µM. Q9UM07. recombinant PAD4, RCA probe fluorescence polarization;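 active means percent inhibition above a cutoff equal to the mean of all tested compounds plus 3 SD, cut at about 15% in these data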;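 further: 0% = PAD4 with RCA probe and DMSO and 100% = probe without PAD4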
Fh CTSL1 inh: blocks F. hepatica cathepsin L1 in PFM18AAP counter-screen; recombinant F. hepatica cathepsin L1, Z-Leu-Arg-MCA fluorescence; inhibition, % at 5.96 µM; actives 0.49% (n = 300,000); AID 1906;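 active means inhibition above the mean of all tested compounds plus 3 SD, set per screening campaign, cut at about 17% in these data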;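 further: 0% = plate median of test compound wells and 100% = 1 µM Z-Phe-Ala-diazomethylketone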
GSTO1 confirm: confirmation of human GSTO1 inhibitors | shares compounds with GSTO1 counter | recombinant GSTO1, probe fluorescence polarization | inhibition, % at 5.96 µM | actives 54% (n = 2,400);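 active means inhibition above the primary screen's cutoff, its mean inhibition plus 3 SD, cut at about 35% in these data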;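 further: loss of polarization as inhibitors block binding of rhodamine sulfonate ester activity probe; 0% = GSTO1 with DMSO and 100% = wells lacking GSTO1 enzyme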
GSTO1 recomb ABPP: inhibitors of recombinant human GSTO1 | shares compounds with GSTO1 counter | gel ABPP SE-Rh probe fluorescence | inhibition, % at 1 µM | actives 30% (n = 130) | AID 463110;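 active means inhibition of the enzyme GSTO1 above about 75%, limit read from the data; inactive means inhibition below that limit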
* hit, by the source's call.

CCNc1nc(NCC)nc(N/N=C/c2ccc(O)c(O)c2)n1 was read as TDP2 absorb -3, GSTO1 counter 38*, HKDC1 inh -4, PAD4 FP inh -1, Fh CTSL1 inh 1 and GSTO1 confirm 1.
Cc1ccc(S(=O)(=O)N(C)C(=NS(=O)(=O)c2ccccc2)c2ccccc2)cc1 was read as UCH37 inh 6.
`CC(=NNC(=O)c1cc(Br)ccc1O)c1cccs1` gave UCH37 inh 1.
COc1ccc(NC(=O)CC(C)=NNC(=O)c2cnccn2)c(OC)c1 was read as UCH37 inh 2.
C/C(=N/NC(=O)CSc1nc2ccccc2s1)c1ccncc1 was read as TDP2 absorb 1, GSTO1 counter 7, HKDC1 inh 10, PAD4 FP inh 4 and Fh CTSL1 inh -3.
`O=C(CNC(=S)NC(=O)c1ccc(Br)o1)c1ccccc1` gave UCH37 inh 1, TDP2 absorb 3, GSTO1 counter 46*, HKDC1 inh -4, PAD4 FP inh 0, Fh CTSL1 inh -3 and GSTO1 confirm 15.
Screening CCN(CC)C(=O)c1ccc(N)cc1 returned UCH37 inh 0, TDP2 absorb 6, GSTO1 counter 43*, HKDC1 inh -6, PAD4 FP inh 1, Fh CTSL1 inh -1 and GSTO1 confirm 5.
Screening COc1ccc(/C(O)=C2/C(=O)C(=O)N(CC3CCCO3)C2c2cccc(OC)c2)cc1 (centres undefined) returned UCH37 inh 9, TDP2 absorb 8, GSTO1 counter 0, HKDC1 inh -1, PAD4 FP inh -2 and Fh CTSL1 inh 5.
`CC1(C(=O)Nc2cccc(C(F)(F)F)c2)CO1` (centres undefined) gave GSTO1 counter 68*, PAD4 FP inh 0, Fh CTSL1 inh 0, GSTO1 confirm 85* and GSTO1 recomb ABPP 19.
COC(=O)C1=C(C)N(CC2CCCO2)C(=O)/C1=C\c1ccc(O)cc1 (centres undefined) was read as UCH37 inh 5, TDP2 absorb -1, GSTO1 counter 43*, HKDC1 inh -5, PAD4 FP inh -4, Fh CTSL1 inh -1 and GSTO1 confirm 1.
Screening Fc1ccc(COc2ccc(Cl)cc2C=NNc2nc(N3CCCC3)nc(N3CCCC3)n2)cc1 returned UCH37 inh 4.
For O=c1cc2oc3cc(O)c(O)cc3c(-c3ccccc3[N+](=O)[O-])c-2cc1O the results were UCH37 inh 13, TDP2 absorb 3, GSTO1 counter 50*, HKDC1 inh 19, PAD4 FP inh -3, Fh CTSL1 inh 5 and GSTO1 confirm 41*.
Screening COc1cc2c(cc1NC(=O)CSc1nnc(Cc3cccs3)n1C)oc1ccccc12 returned UCH37 inh 2, TDP2 absorb 3, GSTO1 counter 46*, HKDC1 inh 11, PAD4 FP inh 2, Fh CTSL1 inh 4 and GSTO1 confirm 26.
For CN(Cc1ccccc1)C(=O)CC(c1ccccc1)c1cc(Cl)ccc1O (centres undefined) the results were UCH37 inh 3, TDP2 absorb 4, GSTO1 counter 58*, HKDC1 inh -3, PAD4 FP inh -3, Fh CTSL1 inh -4 and GSTO1 confirm 3.
`Cc1cc(C)c(C(=O)/C=C/C=C/c2ccccc2)c(=O)[nH]1` gave UCH37 inh 14, TDP2 absorb 6, GSTO1 counter 7, HKDC1 inh 1, PAD4 FP inh -3 and Fh CTSL1 inh 15.
CC1CN(Cc2c(O)ccc3c2oc(=O)c2ccccc23)CC(C)O1 (centres undefined) was read as UCH37 inh -12, TDP2 absorb 0, GSTO1 counter 42*, HKDC1 inh 29, PAD4 FP inh -6, Fh CTSL1 inh -4 and GSTO1 confirm 46*.
Screening Cc1oc2c(O)c(O)ccc2c(=O)c1-c1cnn(-c2ccccc2)c1 returned UCH37 inh 12, TDP2 absorb -12, GSTO1 counter 59*, HKDC1 inh 9, PAD4 FP inh 7, Fh CTSL1 inh 13 and GSTO1 confirm 23.
Screening NC(=O)c1cc(N)ccc1N1CCCC1 returned UCH37 inh -30, TDP2 absorb 11, GSTO1 counter 51*, HKDC1 inh 17, PAD4 FP inh -5, Fh CTSL1 inh 1 and GSTO1 confirm 5.
`O=C(N/N=C/c1ccc(O)c(O)c1)c1cccc(S(=O)(=O)N2CCCC2)c1` gave TDP2 absorb -5, GSTO1 counter 67*, HKDC1 inh 7, PAD4 FP inh 6, Fh CTSL1 inh 5 and GSTO1 confirm 4.
Screening COc1ccccc1C=NNC(=O)c1[nH]c(C)c(C(=O)NN=Cc2ccccc2OC)c1C returned UCH37 inh 11.
`C=CCC[C@H](Cc1ccc(F)cc1)C(=O)OC[C@@H](Cc1c[nH]c2ccccc12)NC(=O)[C@@H](CC=C)CC(=O)N[C@@H](CO)Cc1ccccc1` gave UCH37 inh -1, TDP2 absorb -20, HKDC1 inh 4 and PAD4 FP inh 10.
`Cc1cc(C)c2c(N)c(C(=O)NN=Cc3cccs3)sc2n1` gave UCH37 inh -67.
For Cc1ccc(-c2noc(CSc3nnnn3C3CCCCC3)n2)cc1 the results were UCH37 inh 4, TDP2 absorb 5, GSTO1 counter 40*, HKDC1 inh -2, PAD4 FP inh -1, Fh CTSL1 inh 4 and GSTO1 confirm 33.
For COc1ccc(C(=O)/C=C(\C)Nc2ccc(NC(C)=O)cc2)cc1 the results were UCH37 inh 10, TDP2 absorb -9, GSTO1 counter 1, HKDC1 inh -6, PAD4 FP inh 0 and Fh CTSL1 inh -1.
For CC(Sc1nc2ncc(Cl)cc2[nH]1)C(=O)c1c(N)n(C)c(=O)n(C)c1=O (centres undefined) the results were UCH37 inh 1, TDP2 absorb 5, GSTO1 counter 74*, HKDC1 inh 4, PAD4 FP inh -8, Fh CTSL1 inh -3 and GSTO1 confirm 6.
`O=C(Cc1ccccc1)NN=Cc1cc(Br)cc(Cl)c1O` gave UCH37 inh -13.
`Cc1nn(Cc2ccc(Cl)cc2Cl)c(C)c1NC(=O)c1nn(C)cc1Cl` gave UCH37 inh 2, TDP2 absorb -8, GSTO1 counter 5, HKDC1 inh -5, PAD4 FP inh -4 and Fh CTSL1 inh 2.
Cc1ccc(S(=O)(=O)Nc2ccccc2-c2ccccc2NS(=O)(=O)c2ccc(C)cc2)cc1 was read as UCH37 inh 1, TDP2 absorb -2, GSTO1 counter -31, HKDC1 inh 6, PAD4 FP inh 0 and Fh CTSL1 inh 5.

Assay outcomes as filed in PubChem BioAssay.
